Screening results as filed in PubChem.
Only a selection was taken, and hits are over-represented in it overall.
INS-1E rescue: INS-1E beta cell protection from cytokine death. INS-1E cytokine-induced death, ATP luminescence, 48 h; normalised: neutral wells 0, positive control 100. 0.1% of 20,000 active. protection from cytokine-induced ATP loss, % at 10 µM;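 active means mean replicate protection from cytokine-induced ATP loss at least 50% and at least 75% of replicates each reaching 50%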
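Assay system – rat INS-1E insulinoma cell line · Quantity – 8000 cells per well · Buffer or medium – RPMI without phenol red, 5% FBS · Schedule – 48 h co-treatment, 10 min post-lysis read · Technique – luminescent ATP assay (CellTiter-Glo)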
T cruzi intra: blocks T. cruzi growth inside host cells | 4.9% of 22,000 active | AID 651903 | intracellular Trypanosoma cruzi in host cells, plate reader | activity score (inhibition), % at 5.01 µM; in the data active means activity score above about 55%;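 further: parasites and compound incubated about four days before reading; 0% = median of neutral control wells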
A1 apoptosis 2: A1 inhibition read as caspase activation. caspase activation, % (no concentration beside the values). AID 2465. MEF A1-2A-BIM cells, caspase-Glo luminescence, 3 h; percent of clofoctol response, DMSO zero. 24,000 tested, under 10 active; in the data active means caspase activation above about 5.9%
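Evaluation: Caspase-3/7 activity from luminescence increase | Assay system: A1-2A-BIM mouse embryonic fibroblasts | Quantity: 2500 MEF cells/well | Medium: RPMI-1640 plus 10% FBS | Detection: Caspase-Glo 3/7 luminescence, 1 h at room temperature | Dosing: 50 nL compound per well, pinned | Timing: Cells settled overnight, compound exposure 3 h at 37 °C, 5% CO2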
The depositor's hits bear a star; ? = inconclusive; / = no result shown.

SMILES	INS-1E rescue	T cruzi intra	A1 apoptosis 2
C[C@@H]1CN([C@H](C)CO)C(=O)Cc2cc(NC(=O)Nc3ccc(F)cc3)ccc2O[C@@H]1CN(C)Cc1ccc(C(=O)Nc2ccccc2N)cc1	-15	60*	0
O=C(NO)c1ccc(C(=O)N/N=C/c2cccnc2Cl)cc1	8	7	1
COc1ccc(C#Cc2cnc3c(c2)C(=O)N([C@H](C)CO)C[C@H](C)[C@H](CN(C)S(=O)(=O)c2ccccc2)O3)cc1OC	/	37	-1
C[C@@H]1CN([C@@H](C)CO)C(=O)c2cccc(NC(=O)c3ccncc3)c2O[C@H]1CN(C)Cc1ccc2c(c1)OCO2	4	59*	0
CC(C)(C)OC(=O)NC/C=N/NC(=O)CCCCCC(=O)O	-8	-19	0
C[C@H]1CN([C@@H](C)CO)C(=O)c2cc(NS(=O)(=O)c3ccc(Cl)cc3)ccc2O[C@H]1CN(C)Cc1ccc(Cl)c(Cl)c1	/	/	0
COc1ccc(NC(=O)Nc2ccc3c(c2)CC(=O)N([C@@H](C)CO)C[C@@H](C)[C@@H](CN(C)Cc2ccc(C(=O)Nc4ccccc4N)cc2)O3)cc1	-18	60*	1
O=C(NO)c1ccc(C(=O)N/N=C/c2cccs2)cc1	-1	6	0
C[C@H](CO)N1C[C@H](C)[C@H](CN(C)Cc2ccc(C(=O)Nc3ccccc3N)cc2)Oc2ccc(N(C)C)cc2C1=O	40	39	0
C[C@@H]1CCCCO[C@H](CN(C)Cc2ccc(C(F)(F)F)cc2)[C@@H](C)CN([C@H](C)CO)C(=O)c2cc(NC(=O)Nc3ccccc3)ccc2O1	-22	67*	0
COc1ccc(S(=O)(=O)Nc2ccc3c(c2)CC(=O)N([C@H](C)CO)C[C@H](C)[C@H](CN(C)Cc2ccc(C(=O)Nc4ccccc4N)cc2)O3)cc1	53*	59*	0
C[C@H]1CN([C@@H](C)CO)C(=O)Cc2cc(N(C)C)ccc2O[C@@H]1CN(C)Cc1ccc(Cl)c(Cl)c1	-8	72*	/
COc1ccc(CN(C)C[C@@H]2Oc3ccc(NS(=O)(=O)c4cccs4)cc3CC(=O)N([C@H](C)CO)C[C@H]2C)cc1	4	16	/
C[C@H](CO)N1C[C@H](C)[C@H](CN(C)Cc2ccc(C(F)(F)F)cc2)Oc2ccc(NC(=O)Nc3ccccc3)cc2CC1=O	-15	26	0
O=C(CCCCCCC(=O)Nc1ccccc1O)N/N=C/c1ccc([N+](=O)[O-])s1	-36	89*	-2
C[C@H]1CCCCO[C@H](CN(C)C(=O)Nc2ccccc2)[C@@H](C)CN([C@@H](C)CO)C(=O)c2cc(NC(=O)Nc3ccc(C(F)(F)F)cc3)ccc2O1	/	/	1
C[C@H]1CN([C@@H](C)CO)C(=O)c2cc(NC(=O)Nc3ccc(F)cc3)ccc2O[C@H]1CN(C)Cc1ccc(C(=O)Nc2ccccc2N)cc1	-4	51	0
C[C@@H]1CCCCO[C@H](CN(C)Cc2ccc(C(F)(F)F)cc2)[C@@H](C)CN([C@H](C)CO)C(=O)c2cc(NC(=O)NC3CCCCC3)ccc2O1	-14	44	/
C[C@H](CO)N1C[C@H](C)[C@@H](CN(C)Cc2ccc(-c3ccccc3)cc2)Oc2ccc(NC(=O)Nc3ccc(F)cc3)cc2C1=O	-7	10	-1
O=C(NO)c1cccc(C(=O)N/N=C/c2ccccc2[N+](=O)[O-])c1	-7	-4	-5
C=CCN1Cc2ccccc2[C@H]2OC(c3ccc(OCCCO)cc3)=N[C@@]2(Cc2ccccc2)C1=O	/	/	-1
C[C@H](CO)N1C[C@H](C)[C@H](CN(C)Cc2ccc(-c3ccccc3)cc2)Oc2ccc(NC(=O)Nc3ccc(C(F)(F)F)cc3)cc2C1=O	/	41	0
C[C@H]1CCCCO[C@H](CN(C)C(=O)Nc2ccc(C(F)(F)F)cc2)[C@@H](C)CN([C@@H](C)CO)C(=O)c2cc(NC(=O)NC3CCCCC3)ccc2O1	/	/	2
C#CCOc1ccc(/C=N/NC(=O)c2ccccc2O)cc1	-30	-20	-10
COc1ccc(NC(=O)Nc2cccc3c2O[C@@H](CN(C)Cc2ccc(C(F)(F)F)cc2)[C@H](C)CN([C@H](C)CO)C3=O)cc1	-6	5	/
SMILES	INS-1E rescue	T cruzi intra	A1 apoptosis 2
C[C@H]1CN([C@@H](C)CO)C(=O)Cc2cc(NC(=O)Nc3ccc4c(c3)OCO4)ccc2O[C@@H]1CN(C)Cc1ccc(C(F)(F)F)cc1	-42	71*	0
C[C@H](CO)N1C[C@H](C)[C@H](CN(C)Cc2ccccc2)Oc2ncc(-c3cccc(C(F)(F)F)c3)cc2C1=O	/	?	0
C[C@H](CO)N1C[C@H](C)[C@@H](CN(C)S(=O)(=O)c2ccc(Cl)cc2)Oc2c(NC(=O)Nc3ccccc3)cccc2C1=O	1	68*	0
C[C@@H]1CN([C@@H](C)CO)C(=O)Cc2cc(NC(=O)Nc3ccc(C(F)(F)F)cc3)ccc2O[C@@H]1CN(C)Cc1ccc(C(=O)Nc2ccccc2N)cc1	-28	84*	/
C[C@@H]1CCCCO[C@@H](CN(C)Cc2ccc3c(c2)OCO3)[C@@H](C)CN([C@H](C)CO)C(=O)c2cc(NC(=O)Nc3ccc4c(c3)OCO4)ccc2O1	-18	71*	/
CC(=O)Nc1ccc(C(=O)Nc2ccccc2[N+](=O)[O-])cc1	/	/	-2
C[C@H](CO)N1C[C@H](C)[C@H](CN(C)Cc2ccccc2)Oc2c(NC(=O)c3ccc(-c4nccs4)cc3)cccc2C1=O	-3	-24	/
COc1ccc(NC(=O)Nc2cccc3c2O[C@H](CN(C)Cc2ccc(C(=O)Nc4ccccc4N)cc2)[C@@H](C)CN([C@@H](C)CO)C3=O)cc1	24	56*	/
C[C@H](CO)N1C[C@H](C)[C@@H](CN(C)Cc2ccc(-c3ccccc3)cc2)OCc2cnnn2CCCC1=O	/	65*	/
C[C@@H]1CCCCO[C@@H](CN(C)Cc2ccccc2)[C@@H](C)CN([C@@H](C)CO)C(=O)c2cc(NC(=O)Nc3ccc(C(F)(F)F)cc3)ccc2O1	/	/	1
C[C@@H]1CN([C@@H](C)CO)C(=O)Cc2cc(NS(=O)(=O)c3ccc(F)cc3)ccc2O[C@H]1CN(C)Cc1ccc(C(=O)Nc2ccccc2N)cc1	/	/	0
Cc1ccccc1/C=N/NC(=O)c1ccccn1	5	-20	-11
C=C(C)[C@@H]1CC=C(/C=N/NC(=O)CCCCCCC(=O)Nc2ccccc2O)CC1	0	-1	1
CC(C)NC(=O)Nc1ccc2c(c1)CC(=O)N([C@H](C)CO)C[C@H](C)[C@H](CN(C)Cc1ccc(C(=O)Nc3ccccc3N)cc1)O2	6	68*	/
Cc1noc(C)c1S(=O)(=O)Nc1ccc2c(c1)CC(=O)N([C@H](C)CO)C[C@H](C)[C@H](CN(C)Cc1ccc(Oc3ccccc3)cc1)O2	-27	/	2
